Measurements: ChEMBL document CHEMBL1671761, “Preclinical characterization of BI 201335, a C-terminal carboxylic acid inhibitor of the hepatitis C virus NS3-NS4A protease” (Antimicrob Agents Chemother, 2010)
pEC50, pIC50, pKi: −log10 of the molar value.

How the values were obtained:
[1] = Inhibition of HCV 2a NS3/4A protease; set-up: species or system Hepatitis C virus subtype 2a; details: read-out: Ki(app)
Outline: (§1)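 Substrate was 5 μM anthranilyl-DDIVPAbu[C(O)-O]AMY(3-NO2)TW-OH in 50 mM Tris pH 8.0, 0.25 M citrate, 0.01% dodecylmaltoside, 1 mM TCEP, 5% DMSO. Run at 23°C for 60-70 min, stopped with MES pH 5.8, read by product fluorescence. IC50 converted to apparent Ki via IC50=Ki(1+[S]/Km). Mean ± SD, ≥3 experiments.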

Hepatitis C virus [2] = experiment: Antiviral activity against HCV 1a infected in Huh7 cells assessed as inhibition of viral replication after 72 hrs by RT-PCR; type: functional, organism-based, Hepacivirus hominis; details: subtype 1a, Huh-7, 72 h
Outline: (§2)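 Huh-7-derived subgenomic replicon cells of genotype 1a or 1b, grown in DMEM/10% FBS with G418. Replicon RNA was quantified by TaqMan real-time RT-PCR against an in vitro-transcribed RNA standard curve and normalized to total RNA (RiboGreen).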

[3] = Binding affinity to HCV 5a NS3/4A protease; set-up: species or system Hepatitis C virus subtype 5a; details: read-out: Ki(app); outline: as §1
[4] = Apparent permeability from apical to basolateral side in human Caco2 cells; type: ADME, cell-based; details: Caco-2, read-out: permeability
Outline: (§3)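 Caco-2 monolayers were differentiated 23-25 days on Transwell inserts. After 30 min at 37°C, compound was added to the donor side (apical for A-to-B, basolateral for B-to-A). Receiver sampled at 0, 1, 2, 3 h; analysed by HPLC.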

[5] = Inhibition of HCV 1a NS3/4A protease; set-up: species or system Hepatitis C virus subtype 1a; details: read-out: Ki(app); outline: as §1
Huh-7 = experiment: Cytotoxicity activity against human HuH7 cells by MTT assay; type: functional
Outline: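 MTT assay in proliferating Huh-7 cells exposed 72 h to serial inhibitor dilutions; formazan read at 570 nm. CC50 taken from percent inhibition.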

Hepatitis C virus [6] = experiment: Inhibition of HCV 1b NS3/4A protease; set-up: species or system Hepatitis C virus subtype 1b; details: read-out: Ki(app)
Outline: as §1, with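 “Full-length NS3 coexpressed with the 54-residue NS4A, 0.5 nM (2.5 nM for genotype 1a). Substrate” for “Substrate”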

[7] = Inhibition of HCV 2b NS3/4A protease; set-up: species or system Hepatitis C virus subtype 2b; details: read-out: Ki(app); outline: as §1
[8] = Inhibition of HCV 3a NS3/4A protease; set-up: species or system Hepatitis C virus subtype 3a; details: read-out: Ki(app); outline: as §1
[9] = Inhibition of HCV 4a NS3/4A protease; set-up: species or system Hepatitis C virus subtype 4a; details: read-out: Ki(app); outline: as §1
[10] = Inhibition of HCV 6a NS3/4A protease; set-up: species or system Hepatitis C virus subtype 6a; details: read-out: Ki(app); outline: as §1
[11] = Apparent permeability from basolateral to apical side in human Caco2 cells; type: ADME, cell-based; details: Caco-2, read-out: permeability; outline: as §3
Cathepsin B = Cathepsin B (Homo sapiens, UniProt P07858); experiment: Inhibition of human CatB after 60 mins fluorescence assay
Neutrophil elastase = Neutrophil elastase (Homo sapiens, UniProt P08246); experiment: Inhibition of human leukocyte elastase after 60 mins fluorescence assay
Hepatitis C virus [12] = experiment: Antiviral activity against HCV 1b infected in Huh7 cells assessed as inhibition of viral replication after 72 hrs by RT-PCR; type: functional, organism-based, Hepacivirus hominis; details: genotype 1b, Huh-7, 72 h; outline: as §2
[13] = Clearance in human liver microsomes; type: ADME, Microsome; details: read-out: QH
Outline: (§4)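 Male liver microsomes (Sprague-Dawley rat, beagle dog, human, rhesus monkey) at 1 mg microsomal protein in 1 ml of 0.066 M Tris pH 7.4 with 2.5 mM NADPH. Initial compound concentration was 2 μM. Incubations ran at 37°C and were started with NADPH. Samples were taken at 0, 10 and 20 min and quenched with an equal volume of 1:1 acetonitrile-methanol. Supernatants were analysed by HPLC and clearance calculated by the Obach method.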

[14] = Clearance in Sprague-Dawley rat liver microsomes; type: ADME, Microsome; details: read-out: QH; outline: as §4

Sequence of Neutrophil elastase (P08246 whole entry): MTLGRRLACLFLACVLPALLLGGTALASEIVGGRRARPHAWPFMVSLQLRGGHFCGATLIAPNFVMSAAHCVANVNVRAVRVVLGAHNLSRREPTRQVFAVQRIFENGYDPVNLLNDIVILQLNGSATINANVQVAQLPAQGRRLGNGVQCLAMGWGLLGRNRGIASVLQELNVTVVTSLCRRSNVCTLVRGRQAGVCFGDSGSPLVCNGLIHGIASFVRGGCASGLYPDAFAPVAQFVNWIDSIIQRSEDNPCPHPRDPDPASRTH

Compound | pKi [1] | pEC50 (Hepatitis C virus [2]) | pKi [3] | Papp A→B [4] [×10⁻⁶ cm/s] | pKi [5] | CC50 (Huh-7) [nM] | pKi (Hepatitis C virus [6]) | pKi [7] | pKi [8] | pKi [9] | pKi [10] | Papp B→A [11] [×10⁻⁶ cm/s] | pIC50 (Cathepsin B) | pIC50 (Neutrophil elastase) | pEC50 (Hepatitis C virus [12]) | hepatic extraction ratio [13] | hepatic extraction ratio [14]
CC(C)(C)NC(=O)N[C@H](C(=O)N1C[C@H]2[C@@H]([C@H]1C(=O)NC(CC1CCC1)C(=O)C(N)=O)C2(C)C)C(C)(C)C (stereo partly specified) [BOCEPREVIR] | 8.14 | 6.26 | 7.74 | 0.6 | 8.96 | > 70000 | 8.70 | 7.55 | 7.64 | 8.07 | 8.64 | 23 | 5.21 | 4.77 |  |  | 
CCC[C@H](NC(=O)[C@@H]1[C@H]2CCC[C@H]2CN1C(=O)[C@@H](NC(=O)[C@@H](NC(=O)c1cnccn1)C1CCCCC1)C(C)(C)C)C(=O)C(=O)NC1CC1 | 7.82 | 6.15 | 6.96 | 4.1 | 8.49 | 37000 | 8.36 | 7.14 | 6.80 | 7.30 | 8.35 | 23 | 5.64 | 6.17 | 6.27 | 0.64 | 0.41
